# Reference: ChEMBL document CHEMBL2163276, “A peptide nucleic acid-aminosugar conjugate targeting transactivation response element of HIV-1 RNA genome shows a high bioavailability in human cells and strongly inhibits tat-mediated transactivation of HIV-1 transcription” (J Med Chem, 2012)
# Tests used:
# CCRF-CEM [1] = assay: Cellular uptake in human CEM cells at 1 uM after 12 hrs by confocal microscopic analysis; assay type: ADME, cell-based
# How it was run: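 CEM cells incubated 12 h with FITC-labelled conjugate (0.5 and 1 µM) or with 1 µM FITC-labelled naked PNA. Cells then washed, nuclei DAPI-stained, and imaged by confocal microscopy with FITC read at 488 nm.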
# CCRF-CEM [2] = assay: Cellular uptake in human CEM cells at 2 uM after overnight incubation; assay type: ADME, cell-based
Drug uptake (CCRF-CEM [1]),Drug uptake (CCRF-CEM [2]) [%],SMILES
Not Active,,Cc1cn(CC(=O)N(CCN)CC(=O)NCCN(CC(=O)NCCN(CC(=O)NCCN(CC(=O)NCCN(CC(=O)NCCN(CC(=O)NCCN(CC(=O)NCCN(CC(=O)NCCN(CC(=O)NCCN(CC(=O)NCCN(CC(=O)NCCN(CC(=O)NCCN(CC(=O)NCCN(CC(=O)NCCN(CC(=O)NCCN(CC(=O)N[C@@H](CCCCNC(=S)Nc2ccc(-c3c4ccc(=O)cc-4oc4cc(O)ccc34)c(C(=O)O)c2)C(N)=O)C(=O)Cn2cc(C)c(=O)[nH]c2=O)C(=O)Cn2ccc(N)nc2=O)C(=O)Cn2cc(C)c(=O)[nH]c2=O)C(=O)Cn2cnc3c(N)ncnc32)C(=O)Cn2cnc3c(=O)[nH]c(N)nc32)C(=O)Cn2cnc3c(N)ncnc32)C(=O)Cn2ccc(N)nc2=O)C(=O)Cn2cc(C)c(=O)[nH]c2=O)C(=O)Cn2ccc(N)nc2=O)C(=O)Cn2cnc3c(=O)[nH]c(N)nc32)C(=O)Cn2cnc3c(=O)[nH]c(N)nc32)C(=O)Cn2cnc3c(N)ncnc32)C(=O)Cn2ccc(N)nc2=O)C(=O)Cn2ccc(N)nc2=O)C(=O)Cn2ccc(N)nc2=O)c(=O)[nH]c1=O
,30,Cc1cn(CC(=O)N(CCNC(=O)CN(CCNC(=O)CN(CCNC(=O)CN(CCNC(=O)CN(CCNC(=O)CN(CCNC(=O)CN(CCNC(=O)CN(CCNC(=O)CN(CCNC(=O)CN(CCNC(=O)CN(CCNC(=O)CN(CCNC(=O)CN(CCNC(=O)CN(CCNC(=O)CN(CCNC(=O)CN(CCNC(=O)CCC(=O)NCCCCCCO[C@@H]2[C@@H](O)[C@H](N)C[C@H](N)[C@H]2O[C@H]2O[C@H](CN)[C@@H](O)[C@H](O)[C@H]2N)C(=O)Cn2cc(C)c(=O)[nH]c2=O)C(=O)Cn2ccc(N)nc2=O)C(=O)Cn2ccc(N)nc2=O)C(=O)Cn2ccc(N)nc2=O)C(=O)Cn2cnc3c(N)ncnc32)C(=O)Cn2cnc3c(=O)[nH]c(N)nc32)C(=O)Cn2cnc3c(=O)[nH]c(N)nc32)C(=O)Cn2ccc(N)nc2=O)C(=O)Cn2cc(C)c(=O)[nH]c2=O)C(=O)Cn2ccc(N)nc2=O)C(=O)Cn2cnc3c(N)ncnc32)C(=O)Cn2cnc3c(=O)[nH]c(N)nc32)C(=O)Cn2cnc3c(N)ncnc32)C(=O)Cn2cc(C)c(=O)[nH]c2=O)C(=O)Cn2ccc(N)nc2=O)CC(N)=O)c(=O)[nH]c1=O
